The structures appear in SMILES notation.

A short description of series [1]: Binding affinity to calcium channel. The essentials: (§1)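 Ion channel binding assay; IC50 values calculated for sodium channel and for calcium channel (Dlz site).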
The nature of series [2]: Binding affinity to potassium channel IKr.
Series [3] concerns Meriones unguiculatus. The experiment in a line: Inhibition of GR-73632-induced foot tapping in Mongolian gerbil at 1 mg/kg after 1 hr. In kind it is functional. The essentials: (§2)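 Gerbils given antagonist at the dose and pretreatment time shown (1 mg/kg at 1 h, 3 mg/kg at 24 h); foot tapping then induced with the NK1 agonist GR73632. Read-out is % inhibition of tapping; ED50 or ID50 from dose–response.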

Series [4] has as its target T1, Substance-P receptor (Homo sapiens, UniProt P25103). The series can be described thus: Displacement of [125I]substance P from human NK1 receptor expressed in CHO cells. In kind it is cell-based. An outline of the steps:
(§3)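 Radioligand binding: [125I]substance P displaced from human NK1 receptor expressed in CHO cells; IC50 determined. Also run with 50% serum added (human, dog, rhesus, rat or gerbil) to measure the serum shift.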

Series [5] concerns the target T1, Substance-P receptor. The series can be described thus: Displacement of [125I]substance P from human NK1 receptor expressed in CHO cells in presence of 50% human serum. In kind it is cell-based. The essentials:
as §3

The target of series [6] is T2, PXR (nuclear receptor subfamily 1 group I member 2) (Homo sapiens, UniProt O75469).
T2 sequence (O75469 whole entry): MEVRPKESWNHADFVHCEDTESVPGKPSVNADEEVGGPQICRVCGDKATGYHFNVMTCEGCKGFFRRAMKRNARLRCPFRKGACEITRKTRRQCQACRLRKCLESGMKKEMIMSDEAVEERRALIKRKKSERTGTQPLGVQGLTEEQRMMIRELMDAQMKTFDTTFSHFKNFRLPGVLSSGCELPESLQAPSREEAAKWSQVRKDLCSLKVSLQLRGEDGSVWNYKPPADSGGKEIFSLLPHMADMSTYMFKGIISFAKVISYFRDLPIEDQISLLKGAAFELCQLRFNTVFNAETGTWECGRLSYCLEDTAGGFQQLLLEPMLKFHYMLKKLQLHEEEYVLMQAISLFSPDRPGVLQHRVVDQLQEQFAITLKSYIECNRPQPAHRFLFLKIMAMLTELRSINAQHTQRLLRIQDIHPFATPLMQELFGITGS
The experiment in a line: Inhibition of human PXR induction at 10 uM. The essentials:
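Human PXR induction measured at 10 µM compound, expressed as % of maximal induction.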

The subject of series [7] is Meriones unguiculatus. The series can be described thus: Inhibition of GR-73632-induced foot tapping in Mongolian gerbil at 3 mg/kg after 24 hrs. In kind it is functional. An outline of the steps: as §2
For series [8], the target named is T3, Nuclear receptor subfamily 1 group I member 2 (Homo sapiens, UniProt O75469).
T3 sequence (O75469 whole entry): T2 sequence (O75469 whole entry)
The experiment in a line: Inhibition of human PXR induction.

Series [9] has as its target T1, Substance-P receptor. The experiment in a line: Antagonist activity at human recombinant NK1 receptor expressed in CHO cells assessed as remaining substance P level at 100 nM after 30 mins by [H3]-inositol phosphate release assay. Type of series: functional, cell-based. The essentials:
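CHO cells with recombinant human NK1 receptor, 2.5 × 10⁴ per well, plated overnight, then prelabelled overnight at 37 °C with [3H]-myo-inositol (10–25 Ci/mmol) in inositol-free medium with 0.02% BSA. LiCl 10 mM in HEPES-buffered inositol-free DMEM, 15 min. Antagonist at 100 nM or DMSO for 30 min, then substance P for 30 min. Stopped with formic acid. [3H]-inositol phosphate captured on yttrium silicate SPA beads, 2 h. Reported as % substance P response remaining.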

The target in series [10] is T1, Substance-P receptor. The series can be described thus: Displacement of [125I]substance P from human NK1 receptor expressed in CHO cells in presence of 50% rat serum. In kind it is cell-based. The essentials: as §3
The nature of series [11]: Volume of distribution in rat. In kind it is ADME, organism-based. The settings on record: in vivo.
Series [12] addresses T1, Substance-P receptor. The series can be described thus: Displacement of [125I]substance P from human NK1 receptor expressed in CHO cells in presence of 50% rhesus monkey serum. In kind it is cell-based. An outline of the steps:
as §3

Series [13] in a line: Ratio of drug level in brain to plasma in Mongolian gerbil. Type of series: ADME, Meriones unguiculatus. The settings on record: read-out: BPR.
In the next series the target is Cytochrome P450 2C9 (Homo sapiens, UniProt P11712). The series can be described thus: Inhibition of CYP2C9. In kind it is ADME.
Series [14] is described as follows: Half life in dog. In kind it is ADME, organism-based, Canis lupus familiaris. The settings on record: in vivo.
Series [15] is filed under the species Meriones unguiculatus. The series can be described thus: Inhibition of GR-73632-induced foot tapping in Mongolian gerbil after 24 hrs. In kind it is functional. The essentials:
as §2

The nature of series [16]: Metabolic stability in rat microsomes assessed as compound remaining after 60 mins. In kind it is ADME, Microsome. The settings on record: read-out: Stability. An outline of the steps: (§4)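 Compound incubated 60 min with liver microsomes from human, dog, rat or rhesus; % parent remaining measured.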
Series [17] can be described thus: Metabolic stability in human microsomes assessed as compound remaining after 60 mins. In kind it is ADME, Microsome. The settings on record: read-out: Stability. The essentials: as §4
Series [18] has as its target T1, Substance-P receptor. The series can be described thus: Displacement of [125I]substance P from human NK1 receptor expressed in CHO cells in presence of 50% dog serum. In kind it is cell-based. An outline of the steps:
as §3

Series [19] is filed under the species Meriones unguiculatus. The experiment in a line: Inhibition of GR-73632-induced foot tapping in Mongolian gerbil after 1 hr. Type of series: functional. The settings on record: read-out: ID50 (the source's name). The essentials:
as §2

The target in series [20] is T1, Substance-P receptor. The series can be described thus: Displacement of [125I]substance P from human NK1 receptor expressed in CHO cells in presence of 50% mongolian gerbil serum. In kind it is cell-based. The essentials:
as §3

Series [21] in a line: Plasma clearance in dog. In kind it is ADME, organism-based, Canis lupus familiaris.
Series [22] in a line: Mean residence time in rat. The settings on record: in vivo. Type of series: ADME, organism-based.
Series [23] is described as follows: Plasma clearance in rat. In kind it is ADME, organism-based.
Series [24] in a line: Binding affinity to sodium channel. An outline of the steps:
as §1

A short description of series [25]: Metabolic stability in dog microsomes assessed as compound remaining after 60 mins. Type of series: ADME, Canis lupus familiaris, Microsome. The settings on record: read-out: Stability. The essentials:
as §4

Another series addresses Cytochrome P450 3A4 (Homo sapiens, UniProt P08684). The series can be described thus: Inhibition of CYP3A4. Type of series: ADME.
The nature of series [26]: Oral bioavailability in rat. The settings on record: in vivo. In kind it is ADME, organism-based.
Series [27] in a line: Metabolic stability in rhesus monkey microsomes assessed as compound remaining after 60 mins. Type of series: ADME, Macaca mulatta, Microsome. The settings on record: read-out: Stability. The essentials:
as §4

The nature of series [28]: Half life in rat. In kind it is ADME, organism-based. The settings on record: in vivo.
For another series, the target named is Cytochrome P450 2D6 (Homo sapiens, UniProt P10635). The series can be described thus: Inhibition of CYP2D6. Type of series: ADME.
Sequence of Cytochrome P450 2D6 (P10635 whole entry): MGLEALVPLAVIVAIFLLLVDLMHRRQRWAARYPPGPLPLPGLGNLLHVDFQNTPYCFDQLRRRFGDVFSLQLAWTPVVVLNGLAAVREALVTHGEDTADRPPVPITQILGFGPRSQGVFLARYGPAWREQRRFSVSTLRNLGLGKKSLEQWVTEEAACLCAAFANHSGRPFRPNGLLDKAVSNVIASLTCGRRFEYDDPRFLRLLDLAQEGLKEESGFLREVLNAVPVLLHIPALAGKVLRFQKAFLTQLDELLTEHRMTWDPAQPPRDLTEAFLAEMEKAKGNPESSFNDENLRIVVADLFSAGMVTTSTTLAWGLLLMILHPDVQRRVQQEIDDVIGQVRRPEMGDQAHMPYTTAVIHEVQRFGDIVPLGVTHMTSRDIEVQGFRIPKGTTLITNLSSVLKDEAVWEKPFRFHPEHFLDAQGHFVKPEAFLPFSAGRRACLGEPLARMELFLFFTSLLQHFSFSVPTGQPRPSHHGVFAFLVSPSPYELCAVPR

T1 sequence (P25103 whole entry): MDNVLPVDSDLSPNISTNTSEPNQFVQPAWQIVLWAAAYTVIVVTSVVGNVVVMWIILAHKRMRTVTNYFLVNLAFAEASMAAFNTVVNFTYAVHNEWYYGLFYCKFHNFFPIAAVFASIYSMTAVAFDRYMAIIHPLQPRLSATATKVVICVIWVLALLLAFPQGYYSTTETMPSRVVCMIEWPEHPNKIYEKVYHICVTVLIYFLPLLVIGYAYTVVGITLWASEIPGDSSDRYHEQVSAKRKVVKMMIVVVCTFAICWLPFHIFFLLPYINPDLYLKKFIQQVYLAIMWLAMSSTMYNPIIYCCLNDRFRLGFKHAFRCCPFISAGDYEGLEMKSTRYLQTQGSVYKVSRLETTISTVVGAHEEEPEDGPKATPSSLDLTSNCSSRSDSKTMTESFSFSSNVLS
Sequence of Cytochrome P450 3A4 (P08684 whole entry): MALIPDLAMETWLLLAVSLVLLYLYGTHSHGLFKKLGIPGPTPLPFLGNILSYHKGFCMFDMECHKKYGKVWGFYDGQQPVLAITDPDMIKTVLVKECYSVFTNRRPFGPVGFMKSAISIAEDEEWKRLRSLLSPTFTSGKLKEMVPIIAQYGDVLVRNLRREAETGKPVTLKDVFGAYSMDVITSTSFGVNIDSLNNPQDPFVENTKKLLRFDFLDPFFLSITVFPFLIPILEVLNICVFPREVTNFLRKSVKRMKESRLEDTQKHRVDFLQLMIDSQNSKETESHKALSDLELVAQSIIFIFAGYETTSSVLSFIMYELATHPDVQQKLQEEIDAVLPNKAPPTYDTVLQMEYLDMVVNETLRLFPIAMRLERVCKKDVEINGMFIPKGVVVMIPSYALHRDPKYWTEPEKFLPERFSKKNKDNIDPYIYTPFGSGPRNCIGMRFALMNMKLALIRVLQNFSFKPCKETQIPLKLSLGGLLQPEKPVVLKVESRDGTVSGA
Sequence of Cytochrome P450 2C9 (P11712 whole entry): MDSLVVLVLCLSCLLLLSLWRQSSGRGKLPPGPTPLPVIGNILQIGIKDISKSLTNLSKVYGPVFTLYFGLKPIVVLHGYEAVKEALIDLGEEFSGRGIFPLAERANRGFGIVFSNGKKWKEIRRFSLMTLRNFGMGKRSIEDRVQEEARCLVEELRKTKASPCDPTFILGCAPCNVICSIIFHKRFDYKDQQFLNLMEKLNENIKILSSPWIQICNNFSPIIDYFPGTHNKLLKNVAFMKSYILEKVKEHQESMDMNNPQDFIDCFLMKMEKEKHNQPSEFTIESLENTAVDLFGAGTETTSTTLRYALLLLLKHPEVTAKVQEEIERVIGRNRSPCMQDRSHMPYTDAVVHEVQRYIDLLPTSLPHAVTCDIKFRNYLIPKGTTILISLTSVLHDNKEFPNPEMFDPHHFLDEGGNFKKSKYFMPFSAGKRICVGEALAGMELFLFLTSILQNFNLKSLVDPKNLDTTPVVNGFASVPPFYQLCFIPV

`C[C@@H](O[C@H]1CN2C(=O)C3CN(C4=CC(=O)CC4)CC3[C@H]2[C@@H]1c1ccc(F)cc1)c1cc(C(F)(F)F)cc(C(F)(F)F)c1` (stereo in doubt; 18b) [FIRST ELUDED ISOMER]: the IC50 in series [1] was 4810 nM; in series [2], 730 nM; on Substance-P receptor [4], 0.09 nM; on Substance-P receptor [5] it was 1 nM. At 1 mg/kg the inhibition in vivo in the series on Meriones unguiculatus [3] was 92%.

`C[C@@H](O[C@H]1CN2C(=O)[C@H]3C[C@@H](O)C[C@H]3[C@H]2[C@@H]1c1ccc(F)cc1)c1cc(C(F)(F)F)cc(C(F)(F)F)c1`: the Emax at 10 µM in series [6] came to 65%. The same molecule yielded an inhibition in vivo at 1 mg/kg in the series with Meriones unguiculatus [3] of 100%. For the same molecule, the IC50 turned out to be 0.06 nM at Substance-P receptor [4], 4500 nM in [8] and 0.77 nM at Substance-P receptor [5]. The same molecule yielded an inhibition in vivo at 3 mg/kg with Meriones unguiculatus [7] of 100%. Moreover, the Activity on Substance-P receptor [9] turned out to be 3%.

In the case of `C[C@@H](O[C@H]1CN2C(=O)[C@H]3C[C@@](C)(O)C[C@H]3[C@H]2[C@@H]1c1ccc(F)cc1)c1cc(C(F)(F)F)cc(C(F)(F)F)c1`, the IC50 in [1] was more than 10000 nM; in [2], 2470 nM; on Substance-P receptor [10], 0.4 nM; on Substance-P receptor [12] it was 0.4 nM; against Cytochrome P450 2C9, 43100 nM; at Substance-P receptor [4] it was 0.061 nM. Further, the 50% inhibitory concentration (IC50) at Substance-P receptor [18] is 1.5 nM; in [8], 8400 nM; on Substance-P receptor [20], 1.9 nM; in series [24], more than 10000 nM; against Cytochrome P450 3A4, 22700 nM; on Substance-P receptor [5], 0.7 nM. The IC50 against Cytochrome P450 2D6 was 17400 nM. This molecule also had a Vd in series [11] of 4.03 L/kg. In series [6], this molecule displayed an Emax at 10 µM of 37%. Moreover, in series [13], the Kp came to 0.5. Also, the half-life in series [14] is 58 h; in series [28], 14.6 h. Moreover, the ED50 in the series listed under Meriones unguiculatus [15] (read-out: ED50), in the series filed under Meriones unguiculatus [15] (read-out: ID50 (the source's name)) and in the series filed under Meriones unguiculatus [19] was 0.02 mg/kg in each case. Besides, the remaining at 1 h stood at 96% in series [16], 96% in [17], 90% in [25] and 99% in series [27]. Further, the inhibition in vivo at 3 mg/kg with Meriones unguiculatus [7] amounted to 100%. In addition, the clearance in series [21] turned out to be 0.5 mL/min/kg; in series [23], 3.24 mL/min/kg. This molecule also displayed an MRT in series [22] of 4.67 h. Further, in series [26], the bioavailability was found to be 88.8%. For the same molecule, the Activity on Substance-P receptor [9] came out at 3%.
